# Test results published in ChEMBL document CHEMBL4402547, “Synthesis and Pharmacological Characterization of Conformationally Restricted Retigabine Analogues as Novel Neuronal Kv7 Channel Activators” (J Med Chem, 2020).
# Active and inactive are the calls of the source. No cut-off for these calls is given here.
# Key:
# [1] = target: T1, Potassium voltage-gated channel subfamily KQT member 2 (Homo sapiens, UniProt O43526); assay: Activation of human Kv7.2 expressed in CHO cells assessed as increase in channel current amplitude by whole cell patch clamp electrophysiology assay; type: cell-based
# [2] = target: T2, Potassium voltage-gated channel subfamily KQT member 4 (Homo sapiens, UniProt P56696); assay: Activation of human Kv7.4 expressed in CHO cells assessed as increase in channel current amplitude by whole cell patch clamp electrophysiology assay; type: cell-based
# T2 sequence (P56696 whole entry): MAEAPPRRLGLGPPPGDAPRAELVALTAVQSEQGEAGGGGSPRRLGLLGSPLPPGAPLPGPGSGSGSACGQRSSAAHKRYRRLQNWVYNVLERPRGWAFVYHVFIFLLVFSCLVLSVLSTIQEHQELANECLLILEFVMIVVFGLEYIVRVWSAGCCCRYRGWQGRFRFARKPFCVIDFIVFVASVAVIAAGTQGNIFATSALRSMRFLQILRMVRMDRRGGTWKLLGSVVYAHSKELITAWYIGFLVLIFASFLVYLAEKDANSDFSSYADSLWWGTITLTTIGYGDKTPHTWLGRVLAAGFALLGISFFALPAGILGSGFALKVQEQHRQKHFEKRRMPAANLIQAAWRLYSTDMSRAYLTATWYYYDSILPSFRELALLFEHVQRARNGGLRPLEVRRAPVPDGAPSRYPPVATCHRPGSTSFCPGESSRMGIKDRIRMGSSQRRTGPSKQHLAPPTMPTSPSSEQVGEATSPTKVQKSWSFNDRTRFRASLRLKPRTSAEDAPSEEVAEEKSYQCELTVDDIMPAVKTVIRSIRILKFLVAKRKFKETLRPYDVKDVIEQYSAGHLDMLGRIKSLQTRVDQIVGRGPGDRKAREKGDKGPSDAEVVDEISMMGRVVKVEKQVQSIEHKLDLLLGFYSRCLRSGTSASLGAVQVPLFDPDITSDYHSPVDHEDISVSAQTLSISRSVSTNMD
# [3] = target: T1, Potassium voltage-gated channel subfamily KQT member 2; assay: Potency index, ratio of EC50 for RET to EC50 for test compound for activation of human Kv7.2 expressed in CHO cells; type: cell-based
# [4] = target: T1, Potassium voltage-gated channel subfamily KQT member 2; assay: Activation of human Kv7.2 expressed in CHO cells assessed as current amplitude at 10 uM measured after 10 secs upon drug wash-out at holding potential of -40 mV by whole cell patch clamp electrophysiology assay; type: cell-based
# How it was run: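 Human Kv7.2 transiently expressed in CHO cells, whole-cell patch clamp at 20–22°C, pH 7.4 HEPES-buffered extracellular solution under constant perfusion. Cells held at -80 mV; 3-s ramps -80 to +20 mV with and without compound; current at -40 mV taken as drug/control amplitude ratio, followed over time during application and wash-out; mean ± SEM of ≥3 cells from ≥2 transfections.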
# [5] = Photostability of compound in pH 7.4 buffer assessed as retention time of metabolite incubated for 6 hrs under visible light irradiation by HPLC/MS analysis
# [6] = Photostability of compound in pH 7.4 buffer assessed as metabolite with phenazinium-dimer formation incubated for 6 hrs under visible light irradiation by HPLC/MS/MS analysis
# T1 sequence (O43526 whole entry): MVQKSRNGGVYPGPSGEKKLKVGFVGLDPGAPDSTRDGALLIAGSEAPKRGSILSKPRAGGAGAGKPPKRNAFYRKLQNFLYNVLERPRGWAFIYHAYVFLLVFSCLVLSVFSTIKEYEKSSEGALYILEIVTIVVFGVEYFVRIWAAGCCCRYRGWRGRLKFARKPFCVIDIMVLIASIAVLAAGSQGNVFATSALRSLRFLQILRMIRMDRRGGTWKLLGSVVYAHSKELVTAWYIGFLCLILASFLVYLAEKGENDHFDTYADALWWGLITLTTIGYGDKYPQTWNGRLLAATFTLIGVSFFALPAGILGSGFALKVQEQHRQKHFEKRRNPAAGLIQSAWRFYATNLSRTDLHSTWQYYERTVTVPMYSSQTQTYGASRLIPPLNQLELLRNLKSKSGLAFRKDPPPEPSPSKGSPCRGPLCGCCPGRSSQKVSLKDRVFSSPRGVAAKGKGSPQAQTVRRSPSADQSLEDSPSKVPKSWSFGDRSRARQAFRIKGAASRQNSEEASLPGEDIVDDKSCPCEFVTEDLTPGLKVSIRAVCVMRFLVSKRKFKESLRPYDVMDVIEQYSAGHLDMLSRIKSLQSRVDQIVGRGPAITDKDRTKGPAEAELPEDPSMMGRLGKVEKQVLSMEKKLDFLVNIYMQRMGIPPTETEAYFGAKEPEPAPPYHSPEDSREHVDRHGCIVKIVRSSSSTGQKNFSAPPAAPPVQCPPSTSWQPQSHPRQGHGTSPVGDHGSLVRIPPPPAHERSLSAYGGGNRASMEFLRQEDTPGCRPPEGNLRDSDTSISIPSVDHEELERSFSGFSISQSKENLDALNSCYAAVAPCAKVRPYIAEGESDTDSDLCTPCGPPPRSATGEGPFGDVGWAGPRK
smiles,measurement,setting,value
CC(C)(C)CC(=O)Nc1ccc2c(ccn2Cc2ccc(C(F)(F)F)cc2)c1,EC50,[1],630 nM
same,EC50,[2],80 nM
CCCCCCC(=O)Nc1ccc2c(ccn2Cc2ccc(C(F)(F)F)cc2)c1,Ratio EC50,[3],12
CCOC(=O)Nc1ccc(NCc2ccc(F)cc2)cc1N [EZOGABINE],Activity,[4],inactive
same,Retention time,[5],5.98 min
same,Drug metabolism,[6],Metabolite detected
